# ChEMBL document CHEMBL1131003, “Nonsymmetric P2/P2' cyclic urea HIV protease inhibitors. Structure-activity relationship, bioavailability, and resistance profile of monoindazole-substituted P2 analogues” (J Med Chem, 1998)
# Tests used:
# [1] = target: Human immunodeficiency virus type 1 protease (Human immunodeficiency virus 1, UniProt Q72874); assay: Inhibitory activity against HIV protease
# Outline: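 Ki for HIV protease, measured by cleavage of a fluorescent substrate with HPLC analysis, following the earlier method.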
# MT2 = assay: Antiviral potency evaluated by measuring accumulation of viral RNA transcripts 3 days after infection of MT-2 cells with HIV-1 RF; type: functional; conditions: Homo sapiens, MT2, 72 h
Structure (SMILES),Ki [1],IC90 (MT2)
O=C1N(Cc2ccc3[nH]ncc3c2)[C@H](CCc2ccccc2)[C@@H](O)[C@@H](Cc2ccccc2)N1Cc1ccc2[nH]ncc2c1,0.023 nM,6 nM
O=C1N(Cc2cccc(Cn3ccnn3)c2)[C@H](Cc2ccccc2)[C@H](O)[C@@H](O)[C@@H](Cc2ccccc2)N1Cc1ccc2[nH]ncc2c1,0.11 nM,30 nM
COC(=O)Cc1cccc(CN2C(=O)N(Cc3ccc4[nH]ncc4c3)[C@H](Cc3ccccc3)[C@H](O)[C@@H](O)[C@H]2Cc2ccccc2)c1,0.11 nM,32 nM
O=C(Nc1ccccn1)c1cccc(CN2C(=O)N(Cc3cccc(C(=O)Nc4ccccn4)c3)[C@H](Cc3ccccc3)[C@H](O)[C@@H](O)[C@H]2Cc2ccccc2)c1,–,2.8 nM
O=C1N(Cc2ccc3ccccc3c2)[C@H](Cc2ccccc2)[C@H](O)[C@@H](O)[C@@H](Cc2ccccc2)N1Cc1ccc2ccccc2c1,–,3900 nM
CN(C)c1cccc(CN2C(=O)N(Cc3ccc4[nH]ncc4c3)[C@H](Cc3ccccc3)[C@H](O)[C@@H](O)[C@H]2Cc2ccccc2)c1,0.23 nM,39 nM
O=C(Cn1cccn1)c1cccc(CN2C(=O)N(Cc3ccc4[nH]ncc4c3)[C@H](Cc3ccccc3)[C@H](O)[C@@H](O)[C@H]2Cc2ccccc2)c1,0.063 nM,15 nM
O=C1N(Cc2cccc(Cn3cccn3)c2)[C@H](Cc2ccccc2)[C@H](O)[C@@H](O)[C@@H](Cc2ccccc2)N1Cc1ccc2[nH]ncc2c1,0.17 nM,46 nM
Cc1ccc(CN2C(=O)N(Cc3ccc4[nH]ncc4c3)[C@H](Cc3ccccc3)[C@H](O)[C@@H](O)[C@H]2Cc2ccccc2)cc1N,0.05 nM,15 nM
Nc1cc(CN2C(=O)N(Cc3ccc4[nH]ncc4c3)[C@H](Cc3ccccc3)[C@H](O)[C@@H](O)[C@H]2Cc2ccccc2)ccc1F,0.018 nM,14 nM
O=C1N(Cc2ccc(F)c(NCc3nc4ccccc4[nH]3)c2)[C@H](Cc2ccccc2)[C@H](O)[C@@H](O)[C@@H](Cc2ccccc2)N1Cc1ccc2[nH]ncc2c1,0.028 nM,30 nM
CCNC(=O)c1cccc(CN2C(=O)N(Cc3cccc(C(=O)NCC)c3)[C@H](Cc3ccccc3)[C@H](O)[C@@H](O)[C@H]2Cc2ccccc2)c1,–,138 nM
O=C1N(Cc2cccc(Cn3cncn3)c2)[C@H](Cc2ccccc2)[C@H](O)[C@@H](O)[C@@H](Cc2ccccc2)N1Cc1ccc2[nH]ncc2c1,0.054 nM,35 nM
Nc1ccc(CN2C(=O)N(Cc3ccc4[nH]ncc4c3)[C@H](Cc3ccccc3)[C@H](O)[C@@H](O)[C@H]2Cc2ccccc2)cc1-n1nccn1,0.059 nM,12 nM
O=C(Nc1nc2ccccc2[nH]1)c1cccc(CN2C(=O)N(Cc3cccc(C(=O)Nc4nc5ccccc5[nH]4)c3)[C@H](Cc3ccccc3)[C@H](O)[C@@H](O)[C@H]2Cc2ccccc2)c1,–,5.1 nM
NC(=O)c1cccc(CN2C(=O)N(Cc3cccc(C(N)=O)c3)[C@H](Cc3ccccc3)[C@H](O)[C@@H](O)[C@H]2Cc2ccccc2)c1,–,709 nM
O=C1N(Cc2cccc(CCO)c2)[C@H](Cc2ccccc2)[C@H](O)[C@@H](O)[C@@H](Cc2ccccc2)N1Cc1ccc2[nH]ncc2c1,0.05 nM,17 nM
NC(=O)c1cccc(CN2C(=O)N(Cc3cccc(C(N)=O)c3)[C@H](Cc3ccccc3)[C@H](O)[C@H]2CCc2ccccc2)c1,–,35 nM
O=C(Nc1nccs1)c1cccc(CN2C(=O)N(Cc3cccc(C(=O)Nc4nccs4)c3)[C@H](Cc3ccccc3)[C@H](O)[C@@H](O)[C@H]2Cc2ccccc2)c1,–,4.2 nM
O=C1N(Cc2ccc3[nH]ncc3c2)[C@H](Cc2ccccc2)[C@H](O)[C@@H](O)[C@@H](Cc2ccccc2)N1Cc1ccc2[nH]ncc2c1,–,7 nM
CNC(=O)c1cccc(CN2C(=O)N(Cc3cccc(C(=O)NC)c3)[C@H](Cc3ccccc3)[C@H](O)[C@@H](O)[C@H]2Cc2ccccc2)c1,–,81 nM
O=C1N[C@H](Cc2ccccc2)[C@H](O)[C@@H](O)[C@@H](Cc2ccccc2)N1Cc1ccc2[nH]ncc2c1,–,550 nM
N=C(NO)c1cccc(CN2C(=O)N(Cc3cccc(/C(N)=N/O)c3)[C@H](CCc3ccccc3)[C@@H](O)[C@H]2Cc2ccccc2)c1,–,49 nM
